For two compounds, EC50 and IC50 results are on record in ChEMBL document CHEMBL4138251, “Iodine-Promoted Aromatization of p-Menthane-Type Phytocannabinoids” (J Nat Prod, 2018).

For experiment [1], the target named is T1, Transient receptor potential cation channel subfamily V member 2 (Rattus norvegicus, UniProt Q9WUD2).
T1 sequence (Q9WUD2 whole entry): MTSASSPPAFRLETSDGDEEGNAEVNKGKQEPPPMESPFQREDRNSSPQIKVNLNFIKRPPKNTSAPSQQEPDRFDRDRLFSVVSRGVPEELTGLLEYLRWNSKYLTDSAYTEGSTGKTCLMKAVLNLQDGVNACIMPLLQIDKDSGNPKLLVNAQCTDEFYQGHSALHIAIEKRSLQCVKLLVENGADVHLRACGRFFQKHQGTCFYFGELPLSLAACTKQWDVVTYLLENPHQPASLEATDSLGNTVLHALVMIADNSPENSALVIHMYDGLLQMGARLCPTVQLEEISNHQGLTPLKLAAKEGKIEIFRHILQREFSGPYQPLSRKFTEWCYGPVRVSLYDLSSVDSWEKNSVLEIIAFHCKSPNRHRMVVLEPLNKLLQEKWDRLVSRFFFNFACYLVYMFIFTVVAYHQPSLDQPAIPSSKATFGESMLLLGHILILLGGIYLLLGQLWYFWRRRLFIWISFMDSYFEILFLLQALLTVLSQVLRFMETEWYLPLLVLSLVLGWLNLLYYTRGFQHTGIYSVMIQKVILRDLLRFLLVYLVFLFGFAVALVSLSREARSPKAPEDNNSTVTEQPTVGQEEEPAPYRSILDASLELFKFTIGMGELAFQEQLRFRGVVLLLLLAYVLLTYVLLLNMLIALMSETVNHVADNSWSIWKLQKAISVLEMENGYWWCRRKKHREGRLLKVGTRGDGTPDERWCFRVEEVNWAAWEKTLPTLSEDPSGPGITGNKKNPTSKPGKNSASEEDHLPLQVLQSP
Description: Agonist activity at recombinant rat TRPV2 expressed in HEK293 cells assessed as increase in intracellular calcium level by Fluo4-AM probe based fluorescence assay. Format: cell-based. An outline of the steps:
(§1)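 HEK-293 cells stably expressing the channel, selected with G-418 (600 μg mL−1) and grown in MEM with 10% FBS and 2 mM glutamine at 37 °C, 5% CO2. Cells were loaded 1 h at room temperature in the dark with Fluo-4 AM (4 μM). Cells were washed and suspended in Tyrode's buffer pH 7.4, and fluorescence was read at 25 °C (ex 488/em 516 nm).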

The target of experiment [2] is Transient receptor potential cation channel subfamily A member 1 (Rattus norvegicus, UniProt Q6RI86). Description: Agonist activity at recombinant rat TRPA1 expressed in HEK293 cells assessed as increase in intracellular calcium level by Fluo4-AM probe based fluorescence assay. The format is cell-based. An outline of the steps:
as §1
On the technique in general: Calcium assays in cells follow changes in intracellular calcium, usually with a dye or a luminescent sensor.

The target of experiment [3] is T2, Transient receptor potential cation channel, subfamily V, member 3 (Rattus norvegicus, UniProt E9PU00).
T2 sequence (E9PU00 whole entry): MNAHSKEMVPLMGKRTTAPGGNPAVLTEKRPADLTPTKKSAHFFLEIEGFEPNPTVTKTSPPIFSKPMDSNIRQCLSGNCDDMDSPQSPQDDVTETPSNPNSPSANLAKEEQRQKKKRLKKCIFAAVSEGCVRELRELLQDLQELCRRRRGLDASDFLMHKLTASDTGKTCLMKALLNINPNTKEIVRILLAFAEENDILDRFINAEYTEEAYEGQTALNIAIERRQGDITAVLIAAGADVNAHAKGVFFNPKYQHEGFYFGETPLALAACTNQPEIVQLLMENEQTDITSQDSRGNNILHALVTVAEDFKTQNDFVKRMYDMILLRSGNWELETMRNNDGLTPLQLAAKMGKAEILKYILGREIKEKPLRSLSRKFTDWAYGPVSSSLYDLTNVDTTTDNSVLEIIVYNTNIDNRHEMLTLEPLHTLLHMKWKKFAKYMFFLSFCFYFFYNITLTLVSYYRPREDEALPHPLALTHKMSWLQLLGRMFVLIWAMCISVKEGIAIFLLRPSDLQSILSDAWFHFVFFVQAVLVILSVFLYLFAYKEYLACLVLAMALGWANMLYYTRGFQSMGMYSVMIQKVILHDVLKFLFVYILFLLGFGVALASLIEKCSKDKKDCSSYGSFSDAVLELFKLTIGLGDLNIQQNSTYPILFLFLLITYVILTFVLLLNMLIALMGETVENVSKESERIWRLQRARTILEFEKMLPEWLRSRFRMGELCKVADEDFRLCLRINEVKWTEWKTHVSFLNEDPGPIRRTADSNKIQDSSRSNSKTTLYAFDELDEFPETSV
The experiment in a line: Agonist activity at recombinant rat TRPV3 expressed in HEK293 cells assessed as increase in intracellular calcium level by Fluo4-AM probe based fluorescence assay. The format is cell-based. An outline of the steps: as §1

A further experiment deals with Cannabinoid receptor 1 (Homo sapiens, UniProt P21554). The experiment in a line: Displacement of 3H-CP-55940 from recombinant full length human CB1 receptor expressed in HEK293 cell membranes after 90 mins by topcount scintillation counting analysis.
The target in experiment [4] is Transient receptor potential cation channel subfamily V member 1 (Homo sapiens, UniProt Q8NER1). Description: Agonist activity at human TRPV1 expressed in HEK293 cells assessed as increase in intracellular calcium level by Fluo4-AM probe based fluorescence assay. The format is cell-based. An outline of the steps: as §1
Experiment [5] concerns the target Transient receptor potential cation channel subfamily V member 4 (Rattus norvegicus, UniProt Q9ERZ8). Description: Agonist activity at recombinant rat TRPV4 expressed in HEK293 cells assessed as increase in intracellular calcium level by Fluo4-AM probe based fluorescence assay. The format is cell-based. An outline of the steps:
as §1

Experiment [6] deals with Transient receptor potential cation channel subfamily M member 8 (Rattus norvegicus, UniProt Q8R455). The experiment in a line: Antagonist activity at recombinant rat TRPM8 expressed in HEK293 cells assessed as inhibition of icilin-induced intracellular calcium level incubated for 5 mins followed by agonist stimulation by Fluo4-AM probe based fluorescence assay. Format: cell-based. An outline of the steps: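 Rat TRPM8 HEK-293 cells were loaded with Fluo-4 AM and suspended in Tyrode's buffer pH 7.4. Compound was added 5 min before icilin (0.25 μM), and [Ca2+]i was read at 22 °C on a Peltier system. IC50 for half-maximal inhibition of the agonist response was taken from sigmoidal fits.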

In the next experiment the target is Cannabinoid receptor 2 (Homo sapiens, UniProt P34972). Description: Displacement of 3H-CP-55940 from recombinant full length human CB2 receptor expressed in HEK293 cell membranes after 90 mins by topcount scintillation counting analysis. On the technique in general: Loss of bound radioactivity is the signal in a displacement assay; it reports binding, not function.

Structures are written as SMILES.

Sequence of Cannabinoid receptor 1 (P21554 whole entry): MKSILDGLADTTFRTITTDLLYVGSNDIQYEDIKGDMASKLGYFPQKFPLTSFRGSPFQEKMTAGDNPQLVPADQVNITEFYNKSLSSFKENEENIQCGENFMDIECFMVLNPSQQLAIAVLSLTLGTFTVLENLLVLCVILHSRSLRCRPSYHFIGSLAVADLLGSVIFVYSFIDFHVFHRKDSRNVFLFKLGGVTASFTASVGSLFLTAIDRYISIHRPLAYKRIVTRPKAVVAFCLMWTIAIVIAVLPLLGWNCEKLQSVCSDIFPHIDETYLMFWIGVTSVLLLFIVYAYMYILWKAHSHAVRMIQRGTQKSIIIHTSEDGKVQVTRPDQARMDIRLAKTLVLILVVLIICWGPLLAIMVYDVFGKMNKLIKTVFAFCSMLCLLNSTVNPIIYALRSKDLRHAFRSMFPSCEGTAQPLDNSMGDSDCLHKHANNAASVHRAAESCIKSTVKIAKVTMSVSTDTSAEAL
Sequence of Transient receptor potential cation channel subfamily V member 4 (Q9ERZ8 whole entry): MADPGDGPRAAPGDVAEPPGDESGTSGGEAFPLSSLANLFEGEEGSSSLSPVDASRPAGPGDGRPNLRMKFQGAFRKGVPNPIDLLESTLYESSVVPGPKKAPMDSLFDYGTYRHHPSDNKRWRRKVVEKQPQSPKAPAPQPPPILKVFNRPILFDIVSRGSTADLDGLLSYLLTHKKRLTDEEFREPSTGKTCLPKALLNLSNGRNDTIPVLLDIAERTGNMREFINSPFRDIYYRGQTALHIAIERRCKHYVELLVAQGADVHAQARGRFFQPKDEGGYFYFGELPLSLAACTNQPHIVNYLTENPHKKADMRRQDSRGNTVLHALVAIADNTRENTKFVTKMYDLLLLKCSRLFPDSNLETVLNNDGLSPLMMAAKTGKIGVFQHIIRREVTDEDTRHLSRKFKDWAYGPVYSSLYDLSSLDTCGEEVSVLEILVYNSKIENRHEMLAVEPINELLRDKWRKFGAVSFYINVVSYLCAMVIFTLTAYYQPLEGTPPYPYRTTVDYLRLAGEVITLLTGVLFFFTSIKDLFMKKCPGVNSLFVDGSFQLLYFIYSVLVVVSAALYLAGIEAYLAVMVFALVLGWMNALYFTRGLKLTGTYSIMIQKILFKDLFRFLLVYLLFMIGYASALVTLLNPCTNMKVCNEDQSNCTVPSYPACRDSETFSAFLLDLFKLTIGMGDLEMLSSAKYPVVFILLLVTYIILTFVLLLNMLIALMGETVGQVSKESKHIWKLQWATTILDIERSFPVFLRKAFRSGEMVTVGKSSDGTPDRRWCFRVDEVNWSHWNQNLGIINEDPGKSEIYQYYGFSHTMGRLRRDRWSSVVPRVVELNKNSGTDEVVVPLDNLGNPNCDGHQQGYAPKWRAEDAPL
Sequence of Cannabinoid receptor 2 (P34972 whole entry): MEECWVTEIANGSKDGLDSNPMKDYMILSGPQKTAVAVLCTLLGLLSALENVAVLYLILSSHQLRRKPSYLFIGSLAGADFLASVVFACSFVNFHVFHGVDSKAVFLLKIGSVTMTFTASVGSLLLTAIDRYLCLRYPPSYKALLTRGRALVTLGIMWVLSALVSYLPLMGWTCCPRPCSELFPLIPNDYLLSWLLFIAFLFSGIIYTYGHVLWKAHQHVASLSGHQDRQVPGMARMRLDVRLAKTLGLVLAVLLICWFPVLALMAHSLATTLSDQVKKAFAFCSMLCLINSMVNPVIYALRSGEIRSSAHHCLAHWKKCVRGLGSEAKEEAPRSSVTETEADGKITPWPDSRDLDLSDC
Sequence of Transient receptor potential cation channel subfamily V member 1 (Q8NER1 whole entry): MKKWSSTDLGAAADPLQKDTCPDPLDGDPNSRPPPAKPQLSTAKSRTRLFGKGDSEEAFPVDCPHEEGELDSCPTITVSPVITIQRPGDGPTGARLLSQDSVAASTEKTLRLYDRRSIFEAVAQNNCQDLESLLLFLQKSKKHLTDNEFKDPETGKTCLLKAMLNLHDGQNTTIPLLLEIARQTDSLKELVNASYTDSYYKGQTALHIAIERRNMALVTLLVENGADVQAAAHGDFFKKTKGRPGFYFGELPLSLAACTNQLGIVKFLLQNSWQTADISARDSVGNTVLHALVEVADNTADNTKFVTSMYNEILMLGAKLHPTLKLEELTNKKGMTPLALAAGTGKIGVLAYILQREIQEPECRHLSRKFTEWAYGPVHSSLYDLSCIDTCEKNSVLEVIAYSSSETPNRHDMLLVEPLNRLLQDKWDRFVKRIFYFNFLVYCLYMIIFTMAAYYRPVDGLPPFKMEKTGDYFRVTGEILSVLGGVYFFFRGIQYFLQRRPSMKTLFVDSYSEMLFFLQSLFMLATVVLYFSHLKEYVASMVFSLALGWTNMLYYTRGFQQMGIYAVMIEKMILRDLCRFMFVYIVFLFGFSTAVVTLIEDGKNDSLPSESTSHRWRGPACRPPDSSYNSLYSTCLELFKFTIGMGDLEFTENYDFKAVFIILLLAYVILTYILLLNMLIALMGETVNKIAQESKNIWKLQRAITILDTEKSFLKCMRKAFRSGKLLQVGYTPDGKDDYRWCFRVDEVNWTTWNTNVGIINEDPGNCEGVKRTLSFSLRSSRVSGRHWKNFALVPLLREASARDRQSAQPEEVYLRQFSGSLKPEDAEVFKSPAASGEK
Sequence of Transient receptor potential cation channel subfamily A member 1 (Q6RI86 whole entry): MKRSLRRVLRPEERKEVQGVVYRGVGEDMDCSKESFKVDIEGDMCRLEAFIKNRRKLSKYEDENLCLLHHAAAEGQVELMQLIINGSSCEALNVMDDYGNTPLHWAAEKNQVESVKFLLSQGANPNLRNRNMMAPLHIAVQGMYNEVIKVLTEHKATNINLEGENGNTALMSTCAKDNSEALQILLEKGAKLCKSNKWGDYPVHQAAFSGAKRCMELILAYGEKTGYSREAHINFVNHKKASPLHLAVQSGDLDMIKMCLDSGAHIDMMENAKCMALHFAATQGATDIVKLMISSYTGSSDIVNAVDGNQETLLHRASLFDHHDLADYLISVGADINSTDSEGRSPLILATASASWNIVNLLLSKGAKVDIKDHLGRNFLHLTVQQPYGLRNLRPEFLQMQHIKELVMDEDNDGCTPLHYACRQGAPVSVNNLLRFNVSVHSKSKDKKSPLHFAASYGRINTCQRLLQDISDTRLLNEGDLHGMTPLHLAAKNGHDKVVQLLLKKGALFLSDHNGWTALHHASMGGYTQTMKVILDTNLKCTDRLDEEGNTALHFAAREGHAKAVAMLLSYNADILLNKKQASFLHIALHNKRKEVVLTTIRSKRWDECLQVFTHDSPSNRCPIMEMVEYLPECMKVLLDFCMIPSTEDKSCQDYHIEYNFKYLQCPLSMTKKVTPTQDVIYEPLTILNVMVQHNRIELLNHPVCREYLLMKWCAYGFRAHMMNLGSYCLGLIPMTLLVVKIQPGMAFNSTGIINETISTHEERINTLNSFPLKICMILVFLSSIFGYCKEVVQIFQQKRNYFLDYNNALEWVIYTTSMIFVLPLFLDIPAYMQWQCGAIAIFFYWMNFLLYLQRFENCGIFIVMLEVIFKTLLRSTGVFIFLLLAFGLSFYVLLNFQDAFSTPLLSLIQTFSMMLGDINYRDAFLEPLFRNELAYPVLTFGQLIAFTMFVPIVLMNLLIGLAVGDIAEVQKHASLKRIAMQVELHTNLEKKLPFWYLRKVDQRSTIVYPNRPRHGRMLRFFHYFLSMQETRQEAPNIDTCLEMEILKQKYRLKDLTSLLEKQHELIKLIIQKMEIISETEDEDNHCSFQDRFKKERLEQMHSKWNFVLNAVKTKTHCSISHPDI
Sequence of Transient receptor potential cation channel subfamily M member 8 (Q8R455 whole entry): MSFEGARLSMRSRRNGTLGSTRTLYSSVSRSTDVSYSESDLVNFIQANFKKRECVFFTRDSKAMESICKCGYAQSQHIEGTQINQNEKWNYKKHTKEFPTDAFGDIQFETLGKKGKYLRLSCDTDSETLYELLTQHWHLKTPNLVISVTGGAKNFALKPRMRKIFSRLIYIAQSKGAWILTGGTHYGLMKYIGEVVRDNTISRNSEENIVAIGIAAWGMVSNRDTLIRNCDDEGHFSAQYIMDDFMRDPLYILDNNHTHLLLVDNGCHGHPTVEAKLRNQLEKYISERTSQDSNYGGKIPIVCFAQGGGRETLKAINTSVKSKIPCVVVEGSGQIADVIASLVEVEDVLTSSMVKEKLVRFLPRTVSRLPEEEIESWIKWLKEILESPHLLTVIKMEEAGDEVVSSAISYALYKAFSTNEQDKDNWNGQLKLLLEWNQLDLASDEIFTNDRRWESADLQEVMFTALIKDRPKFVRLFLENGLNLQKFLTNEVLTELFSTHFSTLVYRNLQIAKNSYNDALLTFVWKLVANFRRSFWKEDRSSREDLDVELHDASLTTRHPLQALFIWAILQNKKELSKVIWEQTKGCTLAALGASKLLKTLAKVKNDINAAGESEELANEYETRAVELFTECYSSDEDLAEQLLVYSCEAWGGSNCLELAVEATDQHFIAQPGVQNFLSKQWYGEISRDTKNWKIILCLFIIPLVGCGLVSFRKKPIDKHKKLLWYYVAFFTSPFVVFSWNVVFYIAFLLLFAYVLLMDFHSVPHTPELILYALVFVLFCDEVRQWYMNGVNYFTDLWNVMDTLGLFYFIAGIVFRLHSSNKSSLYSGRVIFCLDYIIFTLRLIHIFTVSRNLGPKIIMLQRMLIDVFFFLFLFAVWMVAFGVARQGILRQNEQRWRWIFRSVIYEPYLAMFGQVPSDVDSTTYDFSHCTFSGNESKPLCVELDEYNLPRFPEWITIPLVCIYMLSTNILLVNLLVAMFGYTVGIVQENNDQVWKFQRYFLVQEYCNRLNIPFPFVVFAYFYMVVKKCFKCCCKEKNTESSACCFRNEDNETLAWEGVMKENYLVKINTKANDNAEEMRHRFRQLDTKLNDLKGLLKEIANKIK

Take `CCCc1cc(O)c2c(c1)OC(C)(C)c1ccc(C)cc1-2`: the EC50 (usually the concentration that produces a half-maximal response) amounted to 3.1 µM in experiment [1]; 0.2 µM in experiment [2]; 3.5 µM in experiment [3]; 0.565 µM at Cannabinoid receptor 1; 6.6 µM in experiment [4]; 7.3 µM in experiment [5]. The half-maximal effective concentration (EC50) at Cannabinoid receptor 2 was 4.78 µM. Besides, the IC50 (in general, the concentration needed to halve the response being measured) in experiment [6] was determined as 0.5 µM.
As for `CCCCCc1cc(O)c2c(c1)OC(C)(C)c1ccc(C)cc1-2` [CANNABINOL], the EC50 in experiment [1] amounted to 19 µM; in experiment [2], 0.18 µM; in experiment [3] it was 5.3 µM; on Cannabinoid receptor 1 it was 0.075 µM; in experiment [4] it was 6.2 µM; in experiment [5], 16.1 µM. On Cannabinoid receptor 2, the EC50 stood at 0.073 µM. Also, the IC50 in experiment [6] worked out at 0.21 µM.
